Experimental findings from ChEMBL document CHEMBL1131058, “Studies on quinazolines and 1,2,4-benzothiadiazine 1,1-dioxides. 8.1, 2 synthesis and pharmacological evaluation of tricyclic fused quinazolines and 1,2,4-benzothiadiazine 1,1-dioxides as potential alpha1-adrenoceptor antagonists” (J Med Chem, 1998) are described below.

As usually defined, the Ki is the dissociation constant of the complex between target and ligand, obtained from inhibition or displacement. A lower Ki goes with tighter binding. As usually defined, the inhibition is how much of the control response was suppressed.

Assay [1] addresses T1, Alpha-1B adrenergic receptor (Rattus norvegicus, UniProt P15823).
T1 sequence (P15823 whole entry): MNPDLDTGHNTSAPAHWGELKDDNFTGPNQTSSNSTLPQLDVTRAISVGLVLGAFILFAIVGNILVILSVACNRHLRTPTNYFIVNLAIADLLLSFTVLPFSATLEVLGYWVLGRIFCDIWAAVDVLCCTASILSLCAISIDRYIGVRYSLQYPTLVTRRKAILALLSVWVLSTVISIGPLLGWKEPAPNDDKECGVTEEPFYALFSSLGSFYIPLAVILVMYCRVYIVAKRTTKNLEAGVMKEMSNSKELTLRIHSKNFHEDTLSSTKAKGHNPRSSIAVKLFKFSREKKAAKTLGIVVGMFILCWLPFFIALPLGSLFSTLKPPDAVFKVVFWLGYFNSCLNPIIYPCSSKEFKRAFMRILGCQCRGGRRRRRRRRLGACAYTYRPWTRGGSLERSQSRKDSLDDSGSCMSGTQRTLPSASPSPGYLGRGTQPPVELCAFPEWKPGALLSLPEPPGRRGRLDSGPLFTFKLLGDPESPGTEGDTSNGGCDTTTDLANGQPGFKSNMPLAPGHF
Put plainly: Displacement of [3H]prazosin from Alpha-1B adrenergic receptor of rat liver membrane. The procedure, abridged: (§1)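 Triplicate competition binding against 0.2-0.25 nM [³H]prazosin in Tris buffer pH 7.4, 30 min at room temperature. Competitor range 0.1-200 nM. Nonspecific binding defined with 10 µM phentolamine. Reaction stopped by GF/B filtration with two cold Tris washes. Membrane protein 300-400 µg per assay. Ki calculated from the data; mean ± SEM of 3-6 experiments.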
For orientation: In a radioligand displacement assay an active substance lowers the binding of a labelled ligand.

Assay [2] has as its target T2, Alpha-1A adrenergic receptor (Rattus norvegicus, UniProt P43140).
T2 sequence (P43140 whole entry): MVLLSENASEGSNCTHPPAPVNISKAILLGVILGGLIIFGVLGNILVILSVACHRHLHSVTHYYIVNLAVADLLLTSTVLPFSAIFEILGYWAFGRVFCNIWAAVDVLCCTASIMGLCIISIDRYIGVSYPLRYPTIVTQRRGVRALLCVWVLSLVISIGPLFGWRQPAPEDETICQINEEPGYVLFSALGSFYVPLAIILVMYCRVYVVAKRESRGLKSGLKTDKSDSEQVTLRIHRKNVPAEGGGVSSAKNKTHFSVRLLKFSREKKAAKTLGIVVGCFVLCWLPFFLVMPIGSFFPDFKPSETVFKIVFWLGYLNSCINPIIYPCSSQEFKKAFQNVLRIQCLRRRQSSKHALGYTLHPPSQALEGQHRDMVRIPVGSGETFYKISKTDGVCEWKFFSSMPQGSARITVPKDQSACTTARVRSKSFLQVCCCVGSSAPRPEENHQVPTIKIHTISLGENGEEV
Put plainly: Displacement of [3H]prazosin from Alpha-1A adrenergic receptor of rat submaxillary gland membranes. The format is cell membranes, Membrane. An outline of the steps:
as §1

The target of assay [3] is T3, Adrenergic receptor alpha-1 (Rattus norvegicus, UniProt P15823+P23944+P43140).
T3 sequence (P15823 whole entry): T1 sequence (P15823 whole entry)
T3 sequence (P23944 whole entry): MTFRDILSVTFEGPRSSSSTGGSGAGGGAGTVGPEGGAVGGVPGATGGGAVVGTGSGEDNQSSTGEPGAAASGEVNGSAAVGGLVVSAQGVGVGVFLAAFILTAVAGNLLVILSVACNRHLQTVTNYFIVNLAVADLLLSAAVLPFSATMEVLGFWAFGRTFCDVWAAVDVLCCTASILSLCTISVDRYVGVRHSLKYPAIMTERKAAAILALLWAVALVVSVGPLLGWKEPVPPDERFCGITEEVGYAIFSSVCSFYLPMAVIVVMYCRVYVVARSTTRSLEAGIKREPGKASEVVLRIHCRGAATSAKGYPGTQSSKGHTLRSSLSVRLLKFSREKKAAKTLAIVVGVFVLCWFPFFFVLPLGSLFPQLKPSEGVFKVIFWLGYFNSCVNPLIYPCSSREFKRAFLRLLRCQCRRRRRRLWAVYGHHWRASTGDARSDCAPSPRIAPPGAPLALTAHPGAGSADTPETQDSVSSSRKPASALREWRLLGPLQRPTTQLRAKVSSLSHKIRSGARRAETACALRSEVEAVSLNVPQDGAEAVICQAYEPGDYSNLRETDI
T3 sequence (P43140 whole entry): T2 sequence (P43140 whole entry)
Put plainly: Displacement of [3H]-prazosin from Alpha-1 adrenergic receptor of rat cortical membranes. The format is cell membranes, Membrane. The procedure, abridged:
as §1

Assay [4] can be described thus: Selectivity ratio for binding affinity towards alpha2 and alpha-1 adrenoceptors. The procedure, abridged: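 Ratio of α2 Ki ([³H]clonidine binding) to α1 Ki ([³H]prazosin binding), both measured in rat cortical membrane competition assays.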
Assay [5] concerns the target Serotonin 2 (5-HT2) receptor (Rattus norvegicus, UniProt P30994+P08909+P14842). Put plainly: Compound is evaluated for binding affinity towards 5-hydroxytryptamine 2 receptor using [3H]ketanserin in rat brain. It is filed as tissue-based. An outline of the steps:
(§2)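 Contract radioligand competition binding. Sources: 5-HT1 and 5-HT1A in rat brain cortex; 5-HT2 and σ2 in rat brain; σ in guinea pig brain; D2, rhD2 and rhD3 in CHO cells with [³H]spiperone; H1 in guinea pig lung with [³H]pyrilamine. Inhibition constants reported; no constant given where inhibition at 10 µM was below 50%.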

Assay [6] addresses T4, D(2) dopamine receptor (Homo sapiens, UniProt P14416). Put plainly: Compound is evaluated for binding affinity towards recombinant human Dopamine receptor D2 using [3H]spiperone in CHO cells at 10 uM. It is filed as cell-based. The procedure, abridged: (§3)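 Single-concentration screen at 10 µM in contract radioligand binding assays. Records whether inhibition of specific radioligand binding stayed below 50%.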

The target in assay [7] is T4, D(2) dopamine receptor. Put plainly: Compound is evaluated for binding affinity towards Dopamine receptor D2 using [3H]spiperone in CHO cells at 10 uM. The format is cell-based.
In assay [8] the target is T5, 5-hydroxytryptamine receptor 1A (Rattus norvegicus, UniProt P19327).
T5 sequence (P19327 whole entry): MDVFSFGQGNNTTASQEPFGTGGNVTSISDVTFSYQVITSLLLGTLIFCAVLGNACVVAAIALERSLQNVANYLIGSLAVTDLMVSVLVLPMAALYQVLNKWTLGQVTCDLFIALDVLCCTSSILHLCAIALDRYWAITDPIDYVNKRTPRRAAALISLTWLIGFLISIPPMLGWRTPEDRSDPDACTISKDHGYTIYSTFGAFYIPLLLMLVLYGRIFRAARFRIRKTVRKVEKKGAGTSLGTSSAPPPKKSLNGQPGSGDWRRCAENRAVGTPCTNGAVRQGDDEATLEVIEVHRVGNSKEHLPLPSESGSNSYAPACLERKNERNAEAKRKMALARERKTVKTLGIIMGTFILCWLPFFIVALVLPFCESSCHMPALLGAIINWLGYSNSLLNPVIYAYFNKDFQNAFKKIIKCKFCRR
Put plainly: Compound is evaluated for binding affinity towards 5-hydroxytryptamine 1A receptor using [3H]-8-OH- -DPAT in rat brain cortex. It is filed as tissue-based. The procedure, abridged:
as §2

The target of assay [9] is Serotonin 1 (5-HT1) receptor (Rattus norvegicus) (UniProt P28564+P30940+P19327+P28565). Put plainly: Compound is evaluated for binding affinity towards 5-hydroxytryptamine 1 receptor using [3H]5-HT in rat brain cortex at 10 uM. The format is tissue-based. The procedure, abridged:
as §3

T4 sequence (P14416 whole entry): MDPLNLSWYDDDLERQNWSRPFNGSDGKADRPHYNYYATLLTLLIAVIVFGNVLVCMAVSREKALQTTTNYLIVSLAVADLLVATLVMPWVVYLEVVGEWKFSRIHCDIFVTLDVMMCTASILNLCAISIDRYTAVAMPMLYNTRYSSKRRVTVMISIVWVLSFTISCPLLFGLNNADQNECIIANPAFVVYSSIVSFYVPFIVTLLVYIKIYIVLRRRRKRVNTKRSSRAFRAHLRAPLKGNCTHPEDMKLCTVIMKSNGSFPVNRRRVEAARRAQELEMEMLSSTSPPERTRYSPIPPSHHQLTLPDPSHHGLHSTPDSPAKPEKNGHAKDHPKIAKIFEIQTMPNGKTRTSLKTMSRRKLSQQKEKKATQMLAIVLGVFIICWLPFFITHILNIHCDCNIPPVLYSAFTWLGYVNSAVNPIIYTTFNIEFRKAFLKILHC

As to `COc1ccccc1N1CCN(C[C@@H]2CN=C3c4ccccc4NC(=O)N32)CC1`, the inhibitory constant (Ki) in assay [1] was 123 nM; in assay [2], 55 nM; in assay [3], 26 nM. Moreover, the Ratio in assay [4] was greater than 384.

Consider `COc1ccccc1N1CCN(CC2CN3C(=O)Nc4ccccc4C3=N2)CC1` (stereo not given), for which the inhibition constant Ki in assay [1] came to 5.5 nM; in assay [5] it was 369 nM; in assay [2], 0.65 nM; in assay [3], 0.93 nM; in assay [8] it was 238 nM. Moreover, the inhibition at D(2) dopamine receptor [6] and at D(2) dopamine receptor [7] was less than 50% throughout. For the same compound, the Ratio in assay [4] was found to be 247.

As for `COc1ccccc1N1CCN(C[C@H]2CN=C3c4ccccc4NC(=O)N32)CC1`, the values for the Ki in assay [1], in assay [2] and in [3] were 0.42 nM, 0.23 nM and 0.13 nM, respectively. In assay [4], the Ratio is 1410.

On to `COc1ccccc1N1CCN(C[C@H]2CN=C3c4ccccc4N=C(SC)N32)CC1`, for which the Ki in assay [1] was 1.4 nM; in assay [2], 1.5 nM; in assay [3] it was 1 nM. Besides, the Ratio in [4] was found to be 3500.

As for `COc1ccccc1N1CCN(CC2CN=C3c4ccccc4N=C(SC)N32)CC1` (stereo not given), the Ki in [1] is 3.9 nM; in assay [5], 168 nM; in assay [2], 0.93 nM; in [3] it was 0.9 nM; in assay [8], 237 nM. Besides, the Ratio in assay [4] amounted to 1080.

In the case of `COc1ccccc1N1CCN(C[C@@H]2CN=C3c4ccccc4N=C(SC)N32)CC1`, the Ki turned out to be 667 nM in assay [1], 122 nM in assay [2] and 144 nM in assay [3]. Further, the Ratio in assay [4] stood at 62.5.

With `COc1ccccc1N1CCN(Cc2cnc3c4ccccc4nc(O)n23)CC1`, the Ki in [5] was 514 nM; in [8], 4000 nM. Further, the inhibition (at D(2) dopamine receptor [6]; at D(2) dopamine receptor [7]; in assay [9]) was less than 50% throughout. Besides, in assay [4], the Ratio amounted to 1550.

Turning to `Oc1nc2ccccc2c2ncc(CN3CCN(c4ccccc4Cl)CC3)n12`, in assay [5], the Ki is given as 114 nM. Further, the inhibition (on D(2) dopamine receptor [6]; in [9]) was less than 50% each time. In addition, in assay [4], the Ratio came out at 382.

Turning to `COc1ccccc1N1CCN(Cc2cn3c(O)nc4ccccc4c3n2)CC1`, in assay [5], the Ki is given as 3580 nM. For the same compound, the inhibition (on D(2) dopamine receptor [6]; on D(2) dopamine receptor [7]; in assay [9]) was less than 50% each time. For the same compound, the Ratio in assay [4] is 1030.
